PPC-1+TRAIL kill: kills PPC-1 cancer cells in the presence of TRAIL | PPC-1 cells + TRAIL, ATPLite viability luminescence | cell killing (% activity), % at 4 µM or 5 µM | 0.41% of 220,000 active | AID 1443;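 active = cell killing above 50% in the first pass at 4 µM, then a duplicate retest at 5 µM averaging 50% or more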
FLuc inh counter: inhibits firefly luciferase, flagging false hits in luciferase inhibition screens | P08659 | ATPLite firefly luciferase biochemical luminescence, 10 min | inhibition, % at 10 µM | 1.5% of 200,000 active;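 active = inhibition above about 50% when tested at 10 µM, limit read from the data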
Target sequence (P08659 whole entry, looked up): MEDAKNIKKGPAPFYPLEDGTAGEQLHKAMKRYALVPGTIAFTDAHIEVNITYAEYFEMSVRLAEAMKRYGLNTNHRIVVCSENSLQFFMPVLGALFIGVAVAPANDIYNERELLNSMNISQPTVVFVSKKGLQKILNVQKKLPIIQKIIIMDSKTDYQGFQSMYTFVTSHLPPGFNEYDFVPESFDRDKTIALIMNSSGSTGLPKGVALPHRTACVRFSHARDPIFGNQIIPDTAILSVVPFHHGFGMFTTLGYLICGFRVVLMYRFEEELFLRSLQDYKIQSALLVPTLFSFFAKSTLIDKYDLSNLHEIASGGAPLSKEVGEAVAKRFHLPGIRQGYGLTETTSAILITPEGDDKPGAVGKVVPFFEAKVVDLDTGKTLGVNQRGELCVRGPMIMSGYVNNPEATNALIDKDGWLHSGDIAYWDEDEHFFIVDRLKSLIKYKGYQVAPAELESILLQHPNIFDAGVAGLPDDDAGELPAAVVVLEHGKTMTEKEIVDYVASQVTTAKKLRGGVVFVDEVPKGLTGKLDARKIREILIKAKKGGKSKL
TRAIL sens C8: caspase-8 TRAIL sensitization; NB7+C8 cells + TRAIL, ATPlite viability luminescence; inhibition (viability loss, TRAIL sensitization), % at 10 µM; 1% of 360,000 active; AID 624354;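 active = compounds causing at least 50% loss of cell viability in the single-dose screen, relative to plate controls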
FLuc act counter: firefly luciferase counter-screen for stimulation assays. P08659. activation factor at 10 µM. AID 1027. ATPlite luciferase biochemical, luminescence, 10 min; 0 = ATP-free wells, 1 = DMSO control. 200,000 tested, under 10 active;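 active = luciferase activation factor, scaled between plate controls, of at least 2 with compound at 10 µM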
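System: luciferase plus luciferin reagent, cell-free; medium: PBS as buffer for the ATP substrate; dosing: test compounds dosed from 2 mM stocks in 100% DMSO; timing: 10 min post-reagent at room temperature; measured by: luminescence measurement of luciferase light output; evaluation: luciferase activation, seen as luminescence increase over controls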
Large screens that a line does not name were inactive. An excerpt weighted towards active compounds, which were near 1.6% of everything screened.

CCOC(=O)c1cnc(-n2nc(C)cc2C)nc1N(C)C	FLuc inh counter 79.5, TRAIL sens C8 49.6
CCN1/C(=C/C=C/c2oc3ccc(-c4ccccc4)cc3[n+]2CC)Oc2ccc(-c3ccccc3)cc21	PPC-1+TRAIL kill 57.0, TRAIL sens C8 79.3
O=C(c1cc(-c2ccc(Cl)cc2Cl)on1)N1CCOCC1	FLuc inh counter 73.4, TRAIL sens C8 56.8
CCCCN1C(=O)/C(=C/C=C2\Oc3ccccc3N2CC)SC1=S	none
CCN(CC(=O)N1CCOCC1)S(=O)(=O)c1ccc2ccccc2c1	none (no result: PPC-1+TRAIL kill, FLuc inh counter, FLuc act counter)
CCN(CC(=O)N1CCc2ccccc2C1)S(=O)(=O)c1ccc2ccccc2c1	TRAIL sens C8 54.6
CCS(=O)(=O)Nc1cccc(-c2nc3cccnc3s2)c1	none (no result: FLuc inh counter, FLuc act counter)
O=C(O)c1cc(N2CCOCC2)nc2ccccc12	none (no result: PPC-1+TRAIL kill, FLuc inh counter, FLuc act counter)
COc1cccc2cc(-c3ccccc3)c(=O)oc12	FLuc inh counter 60
O=C1C=C(Nc2cccnc2)c2ccccc2C1=O	TRAIL sens C8 70.0 (no result: PPC-1+TRAIL kill, FLuc inh counter, FLuc act counter)
CN1CCN(C(=O)c2ccc(-c3ccc(F)c(F)c3)c3ccoc23)CC1	none (no result: PPC-1+TRAIL kill, FLuc inh counter, FLuc act counter)
O=C(O)c1ccccc1N/N=C\c1ccnc2ccccc12	FLuc inh counter 89, TRAIL sens C8 65
Cc1ccc(NCc2nnc(SCC(=O)O)n2-c2ccc(C)cc2)cc1	FLuc inh counter 81.8 (no result: PPC-1+TRAIL kill)
COC(=O)N1c2ccccc2C=Cc2ccccc21	none (no result: PPC-1+TRAIL kill, FLuc inh counter, FLuc act counter)
CCc1ccc(-c2cn3nc(C)c(C)nc3n2)cc1	FLuc inh counter 84.1, TRAIL sens C8 56.2 (no result: PPC-1+TRAIL kill)
COc1cc2c(cc1OC)C(c1ccc3c(c1)Cc1ccccc1-3)OC(=O)C2 (centres undefined)	none (no result: PPC-1+TRAIL kill, FLuc inh counter, FLuc act counter)
CN(C(=O)CSc1nnc(NC2CCCCC2)s1)C1CCS(=O)(=O)C1 (centres undefined)	none
CCCC(=O)Nc1ccccc1NC(=O)c1ccc(OCC)cc1	none
Cc1cccc(-c2nnc(-c3ccc(N)cc3)o2)c1	FLuc inh counter 56.2
O=C(NCCO)c1ccc(-c2cnc3cccnn23)cc1	none (no result: PPC-1+TRAIL kill, FLuc inh counter, FLuc act counter)
CCOC(=O)c1c(C)nc2c(c1-c1cc(OC)c(OC)c(OC)c1)C(=O)c1ccccc1-2	TRAIL sens C8 66.3
C=CCN(CC=C)c1cnn(-c2nc3ccccc3[nH]2)c(=O)c1Cl	FLuc inh counter 51, TRAIL sens C8 66
Cc1cccc(NC(=O)c2cc3ccccc3c(=O)o2)n1	TRAIL sens C8 60 (no result: PPC-1+TRAIL kill, FLuc inh counter, FLuc act counter)
Cc1cc(C(=O)CSc2cccc[n+]2[O-])c(C)n1-c1ccccc1	FLuc inh counter 80
O=C1CC(c2nc3ccccc3[nH]2)CN1c1ccccc1F (centres undefined)	none
CCCNC(=O)[C@H](Cc1c[nH]c2ccccc12)NC(=O)c1ccccc1Cl	none
CCOC(=O)Nc1ccc(S(=O)(=O)N2CCOCC2)cc1	none
O=C(Nc1ccc(C(=O)O)cc1)/C(=C\C=C\c1ccccc1)NC(=O)c1cccc(Br)c1	none
O=C1Nc2ccccc2N(C(=O)c2c(F)cccc2F)C1c1nc2ccccc2[nH]1 (centres undefined)	TRAIL sens C8 77.2 (no result: PPC-1+TRAIL kill, FLuc inh counter, FLuc act counter)
Cc1cc(C)c(NC(=O)CNC(=O)COC(=O)CN2C(=O)NC3(CCCC3)C2=O)c(C)c1	none (no result: PPC-1+TRAIL kill, FLuc inh counter, FLuc act counter)
COc1ccc(-c2cc3cccc(OC)c3oc2=O)cc1	TRAIL sens C8 78 (no result: PPC-1+TRAIL kill, FLuc inh counter, FLuc act counter)
CCN(CC)c1ccc2cc(-c3nc4ccccc4n3C)c(=O)oc2c1	none
O=c1c(-c2ccc3c(c2)OCCO3)coc2cc(OC3OC(CO)C(O)C(O)C3O)ccc12 (centres undefined)	TRAIL sens C8 54.4 (no result: FLuc inh counter, FLuc act counter)
Cc1cccc(NC(=S)NC(=O)C(c2ccccc2)c2ccccc2)n1	none (no result: PPC-1+TRAIL kill, FLuc inh counter, FLuc act counter)
COc1cccc2cc(-c3nc4ccccc4[nH]3)c(=O)oc12	TRAIL sens C8 54 (no result: PPC-1+TRAIL kill, FLuc inh counter, FLuc act counter)
Cc1cc(C)cc(NC(=O)C2CCCN2/C=C/C(=O)C(F)(F)F)c1 (centres undefined)	none
COc1ccc(Cc2nnc(N/N=C/c3ccc(O)cc3)[nH]c2=O)cc1OC	TRAIL sens C8 61.2
O=C(c1ccco1)N1CCN(C(=O)c2ccco2)CC1	none (no result: PPC-1+TRAIL kill, FLuc inh counter, FLuc act counter)
CN1CC(=O)N2C(c3ccc(Cl)cc3)c3[nH]c4ccccc4c3C[C@H]2C1=O (some centres undefined)	TRAIL sens C8 54.7 (no result: PPC-1+TRAIL kill, FLuc inh counter, FLuc act counter)
Cc1ccc(-n2c(C)cc(C(=O)CSc3nncs3)c2C)cc1	FLuc inh counter 54
CCOc1ccc(/C=N/Nc2ccccn2)cc1	FLuc inh counter 82, TRAIL sens C8 59
CCCOc1ccc(/C=c2\sc3nc(-c4ccco4)nn3c2=O)cc1OCC	none
Cc1cc(C(=O)CSc2nncn2C)c(C)n1-c1ccccc1	FLuc inh counter 69
Cc1ccc(C(=O)O)cc1NC(=S)NC(=O)c1ccc(-c2ccccc2)cc1	FLuc inh counter 86
Cc1cc(N2CCN(c3ccccc3)CC2)n2ncnc2n1	none
COc1ccccc1C(=O)NN=C1CCN(Cc2ccccc2)CC1	none

Compound activity deposited in PubChem BioAssay by Sanford-Burnham Center for Chemical Genomics.
